OX1R antag-1: antagonists of human orexin 1 receptor (OX1R) | 330,000 tested, 1.8% active | OX1R-expressing cells, FRET antagonist read-out | Orexin/Hypocretin receptor type 1 (Homo sapiens), O43613 | AID 485270, 2010 | inhibition, % at 6.6 µM; in the data active = inhibition mostly above about 38%, no sharp cut-off; inactive = mostly below about 40%;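 note: 0% = agonist challenge alone and 100% = reference antagonist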
OX1R antag-2: OX1R (HCRTR1) antagonists, primary screen, fluorescence, CHO/OX1R cells, Fluo-8 calcium, orexin A; 330,000 tested, 0.43% active; Orexin/Hypocretin receptor type 1 (Homo sapiens), O43613; Fluo-8 calcium fluorescence; AID 434989, 2010; inhibition, % at 5 µM;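 active = inhibition above its plate's threshold, mean inhibition of all tested compounds on the plate plus 3 SD, cut at about 37% in these data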;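 note: 0% = orexin A challenge wells and 100% = SB-334867-A antagonist wells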
TAAR1 agonist: human TAAR1 agonists, primary screen, Fluo-8 calcium fluorescence, CHO RD-HGA16 cells. activation, % at 3 µM. Trace amine-associated receptor 1 (Homo sapiens), Q96RJ0. 360,000 tested, 0.99% active. vehicle wells 0%, saturating PEA agonist 100%;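 active = activation above the mean activation of all test compounds in the run plus 3 SD, cut at about 38% in these data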
Target sequence (Q96RJ0 whole entry, looked up): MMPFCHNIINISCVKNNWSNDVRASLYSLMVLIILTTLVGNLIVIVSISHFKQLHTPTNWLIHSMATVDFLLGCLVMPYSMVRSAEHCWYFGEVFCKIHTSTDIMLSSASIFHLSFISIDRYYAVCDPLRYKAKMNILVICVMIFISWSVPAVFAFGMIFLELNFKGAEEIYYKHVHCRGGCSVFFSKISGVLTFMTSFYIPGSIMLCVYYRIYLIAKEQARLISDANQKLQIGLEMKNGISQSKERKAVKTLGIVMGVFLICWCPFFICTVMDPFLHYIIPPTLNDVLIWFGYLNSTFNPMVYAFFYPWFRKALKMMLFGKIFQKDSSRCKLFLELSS
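Assay system: CHO-derived RD-HGA16 cells with stable Gα16 and human TAAR1; timing: 17-24 h seeding, 75 min 37 °C dye, 30 min RT; read-out: % activation from peak over basal fluorescence ratio, DMSO-to-PEA scaled; measured by: kinetic Fluo-8 calcium fluorescence; benchmarks: low control DMSO, high control PEA (EC100); doses: 3 µM single concentration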
CHO parental Ca: ATP-evoked calcium signal inhibitors, parental CHO, primary screen, counter-screen for OX1R antagonist project, cell-based, fluorescence, Fluo-8 calcium dye. parental CHO-K1, ATP-induced calcium, Fluo-8 fluorescence. inhibition, % at 5.6 µM. 330,000 tested, 0.63% active. AID 463079, 2010;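 active = inhibition above that plate's mean sample inhibition plus 3 SD, cut at about 26% in these data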;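 note: 0% = ATP-challenged DMSO wells and 100% = DMSO wells without ATP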
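Test system: parental CHO cells; detection: calcium-sensitive Fluo-8 fluorescence; evaluation: percent inhibition of calcium signal; also added: ATP as calcium-mobilizing challenge; repeats: one well per compound; control set: ATP-challenged DMSO wells low, unchallenged DMSO wells high; compound: single nominal dose of 5.6 µM per compound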
TAAR1 antagonist: human TAAR1 antagonists, primary screen, Fluo-8 calcium fluorescence, CHO RD-HGA16 cells | Trace amine-associated receptor 1 (Homo sapiens), Q96RJ0 | antagonist | inhibition, % at 3 µM | 360,000 tested, 1.5% active | AID 624466, 2012;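 active = inhibition above a per-plate cutoff, the mean inhibition of test compounds on that plate plus 3 SD, cut at about 49% in these data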;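 note: 0% = DMSO plus EC80 beta-PEA response and 100% = DMSO alone without agonist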
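System: CHO RD-HGA16 cells bearing hTAAR1. Reagent: EC80 β-phenethylamine stimulus. Schedule: seeding 17-24 h prior, 75-min 37 °C, 30-min RT dye loading. Signal: Fluo-8 intracellular calcium dye fluorescence, real-time kinetic reads. Read-out: % inhibition from peak post-agonist over basal fluorescence ratio. Benchmarks: vehicle wells and EC80 agonist wells. Replicates: n of 1.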
* hit, by the source's call; · = not tested or not shown. Hits are enriched below; roughly 4% of the tested compounds scored in any of these assays.

SMILES	OX1R antag-1	OX1R antag-2	TAAR1 agonist	CHO parental Ca	TAAR1 antagonist
CCOC(=O)c1c(C)[nH]c(C(=O)COC(=O)c2ccc(O)cc2)c1C	8	10	7	27*	30
CCCNC(=O)c1cc2c(c(-c3cccc(-c4ccc(F)cc4)c3)n1)[C@H](CCO)N(S(=O)C(C)(C)C)C2 (stereo not given in full)	·	·	14	·	47
Cc1ccc(NC(=O)c2cc(-c3cccc(O)c3)on2)cc1C	38*	13	4	21	52*
CCOC(=O)c1c(-c2ccccc2)csc1NC(=O)CSc1nc(N)cc(N)n1	30	1	-1	-18	10
CC1OC(CC(=O)O)CC2=C1C(=O)c1c(O)cccc1C2=O (stereo not given)	·	·	83*	·	63*
C=CCCC1CN(Cc2ccc(OC)cc2)S(=O)(=O)c2c(Oc3ccc(C)cc3)cccc2O1 (stereo not given)	·	·	0	·	-11
COc1ccc([C@H]2CC(=O)C=C(c3ccc(C)c([N+](=O)[O-])c3)C2)cc1	10	-15	1	-22	26
COc1ccc(CSC2=CS(=O)(=O)c3ccccc3N2)cc1	10	-33	4	-11	23
CCOc1ccccc1N1CCN(C(=O)CCCc2nc3ccccc3s2)CC1	7	-14	13	-13	40
COc1ccc(NS(=O)(=O)c2ccc(-c3coc(C)n3)cc2)cc1OC	27	39	4	50*	13
O=C1/C(=C\c2ccc(Cl)c(Cl)c2)CN(C(=O)CCN2CCOCC2)C/C1=C/c1ccc(Cl)c(Cl)c1	·	·	12	·	57*
COc1cccc2cc(C(=O)OCC(=O)N3CC(C)OC(C)C3)c(=O)oc12 (stereo not given)	53*	1	0	-11	2
CC(C)n1c(SCC(=O)Nc2nc3c(s2)CCCC3)nc2c1c(=O)n(C)c(=O)n2C	34	-5	25	0	56*
O=P(OC1CCCCC1)(OC1CCCCC1)C(O)c1ccc(Cl)cc1Cl (stereo not given)	10	-25	15	-21	5
COC(=O)[C@]12C[C@H](CC(=O)N3CCN(C(=O)C4CC4)CC3)C(=O)N(Cc3ccccc3)C1=C[C@H](C(C)C)O[C@@H]2C1CC1	·	·	0	·	4
O=c1[nH]c(NCCO)nc2c1C1(CCCCC1)Cc1ccccc1-2	10	20	32	81*	-11
CCN(CC)c1ccc(/C=N/NC(=O)c2cc(C)nc3ccccc23)cc1	13	-11	-1	-11	-10
CCc1cc2cc(C)ccc2nc1SCC(=O)NNC(=O)c1ccco1	48*	-19	-6	-14	-15
COc1ccc(NC(=O)Nc2cccc3c2O[C@H](CN(C)C(=O)Nc2ccc(C(F)(F)F)cc2)[C@@H](C)CN([C@H](C)CO)C3=O)cc1	16	-9	·	-15	·
CCCCn1c(N)c(N(CC(C)C)C(=O)C2CCN(S(=O)(=O)c3ccc(Cl)cc3)CC2)c(=O)[nH]c1=O	0	-6	0	-16	1
O=c1cc(/C=C/c2ccccc2)oc2c1ccc1ccccc12	56*	-25	3	-26	36
CC(=O)Nc1ccc2ccccc2c1[N+](=O)[O-]	·	·	0	·	-1
Cc1ccc(-c2noc(CN(C(=O)CCN3C(=O)c4ccccc4C3=O)C(C)C)n2)cc1	29	-2	9	-32	0
O=C(CSCc1ccc(Br)cc1)NCCc1ccccc1	16	-25	40*	-14	-5
Cc1ccc(CNC(=O)c2ccc(NC(=O)CCS(=O)(=O)c3cccs3)cc2)cc1	18	-22	11	98*	9
SMILES	OX1R antag-1	OX1R antag-2	TAAR1 agonist	CHO parental Ca	TAAR1 antagonist
C/C(=N\OCc1nc2ccccc2c(=O)n1/N=C/c1cc(C)cc([N+](=O)[O-])c1O)c1ccccc1	47*	-18	1	-14	27
Cc1ccccc1OCCSc1nc2ccccc2n1CCC(=O)O	74*	34	3	-11	-14
COc1ccc(-n2nnnc2C(c2cc3ccccc3o2)N2CCN(C/C=C/c3ccccc3)CC2)cc1 (stereo not given)	·	·	2	·	-25
CCOC(OCC)c1cn(Cc2ccc(C(=O)c3ccccc3)cc2)nn1	33	4	5	44*	10
N=c1c(C(=O)NCCN2CCOCC2)cc2c(=O)n3ccccc3nc2n1CCCN1CCOCC1	69*	-4	2	6	-27
Cc1cccc(C)c1NC(=O)C(=O)NCCc1c[nH]c2ccccc12	13	-9	46*	-12	5
Cc1ccc(N)cc1O	38*	-11	1	-5	-7
C[C@@H]1NC(=O)[C@H](CCC(N)=O)NC(=O)c2cc([N+](=O)[O-])cc(I)c2NCCC[C@@H](C(N)=O)NC1=O	61*	0	12	2	2
O=C(Nc1ccccc1F)c1ccc2snnc2c1	71*	-18	-3	-9	-17
c1ccc2nc3c(nc2c1)CCc1nonc1-3	44*	7	2	-2	16
COc1cc(-c2nc3c4ccccc4nc(=S)n3[nH]2)cc(OC)c1OC	12	6	1	-4	5
CCN(CC)S(=O)(=O)c1cccc(C(=O)Nc2nc3cc4c(cc3s2)OCCO4)c1	40	1	4	8	52*
CCC(=O)N1CCC1(C)C(=O)Nc1ccc2scnc2c1 (stereo not given)	·	·	4	·	-7
COc1ccc2[nH]c(=O)c(CN(CCO)S(=O)(=O)c3ccc(C)cc3)cc2c1	0	-27	0	11	-3
CC1CCN(C(=O)COC(=O)c2ccc([N+](=O)[O-])o2)CC1	42*	-5	2	-3	-6
O=C(Nn1c(O)c(C=C2N=c3ccccc3=N2)sc1=S)c1ccccc1	12	-4	38*	0	48
COc1ccc(NS(=O)(=O)c2cccc(C(=O)NCC3(N4CCOCC4)CCCCC3)c2)cc1	3	-30	1	-28	-8
Cc1ccc2nc3sc(C(=O)N4CCCc5ccccc54)c(N)c3cc2c1	16	-10	16	-21	26
COc1ccccc1CC(=O)NCC1CCCO1 (stereo not given)	-1	-24	3	5	-8

Screens (PubChem BioAssay)
